# This is a sample that favours compounds with a hit; in the whole collection about 4.6% have one here.
# ALR H2O2 inh: inhibitors of human ALR sulfhydryl oxidase, primary screen, biochemical, H2O2 detection, HRP-luminol luminescence, single point; FAD-linked sulfhydryl oxidase ALR (Homo sapiens), P55789; purified ALR, DTT oxidation; inhibition, % (no concentration beside the values); actives 3.8% (n = 290,000); AID 485317, 2010;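 active means mean replicate inhibition above about 79%, with every replicate also reaching it, limit read from the data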
# Target sequence (P55789 whole entry, looked up): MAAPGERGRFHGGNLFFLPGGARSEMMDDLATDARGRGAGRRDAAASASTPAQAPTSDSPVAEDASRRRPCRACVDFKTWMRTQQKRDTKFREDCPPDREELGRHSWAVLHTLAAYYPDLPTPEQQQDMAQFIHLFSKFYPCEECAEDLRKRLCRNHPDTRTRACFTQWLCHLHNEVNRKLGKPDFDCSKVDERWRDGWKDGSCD
# HDAC3 inh: HDAC3 deacetylase inhibitors, primary screen, biochemical, fluorescence, cell-free homogeneous. inhibition, % at 8.3 µM. actives 0.15% (n = 320,000). recombinant HDAC3, fluorogenic peptide/trypsin coupled; in the data active means inhibition above about 26%, passing the limit was not always enough
# Rtt109 Vps75: inhibitors of C. albicans Rtt109/Vps75 HAT, primary screen, biochemical, ThioGlo CoA-SH fluorescence, plate reader; Histone acetyltransferase RTT109 (Candida albicans (strain SC5314 / ATCC MYA-2876)), …; purified Rtt109/Vps75, 4 h; inhibition, % at 34.9 µM; actives 0.16% (n = 330,000); AID 540336, 2011;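 active means inhibition of at least 50% in every replicate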
# Target sequence (Q5AAJ8 whole entry, looked up): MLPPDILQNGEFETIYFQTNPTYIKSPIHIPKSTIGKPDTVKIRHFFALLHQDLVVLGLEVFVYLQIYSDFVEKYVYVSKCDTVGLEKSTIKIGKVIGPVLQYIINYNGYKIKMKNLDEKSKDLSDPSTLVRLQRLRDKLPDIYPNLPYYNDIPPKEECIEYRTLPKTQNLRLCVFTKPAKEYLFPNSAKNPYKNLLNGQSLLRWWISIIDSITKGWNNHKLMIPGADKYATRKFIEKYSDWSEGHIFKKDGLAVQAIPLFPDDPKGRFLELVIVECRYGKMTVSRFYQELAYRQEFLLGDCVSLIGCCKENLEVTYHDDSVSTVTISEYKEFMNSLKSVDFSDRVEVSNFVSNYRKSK
# M18AAP inhibitor: PfM18AAP inhibitors, malaria aminopeptidase, primary screen, biochemical, QFRET, recombinant enzyme | M18 aspartyl aminopeptidase (Plasmodium falciparum 3D7) | H-Glu-NHMec fluorogenic cleavage | inhibition, % at 7.35 µM | actives 1.2% (n = 290,000) | AID 1822, 2009;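 active means inhibition above the campaign mean inhibition over all tested compounds plus 3 SD, cut at about 28% in these data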;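 further: 0% = plate median of test compound wells and 100% = 2 mM ZnCl2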
# UCH37 DUB inh: inhibitors of human UCH37 deubiquitinase, primary screen, biochemical, Ub-AMC cleavage, fluorescence; Ubiquitin carboxyl-terminal hydrolase isozyme L5 (Homo sapiens), Q9Y5K5; purified proteasome/UCH37; actives 0.33% (n = 330,000); inhibition, % (no concentration beside the values);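 active means mean inhibition over replicate wells above about 20%, limit read from the data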;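 further: 0% = compound-free wells with enzyme and 100% = wells lacking proteasome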
#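 System: Proteasome-associated human UCH37 deubiquitinase; Input: 0.15 nM proteasome in added enzyme buffer; Also added: Ub-AMC substrate from 1 µM stock; Incubation: 30 min compound-proteasome preincubation then 25 min substrate reaction, room temperature; Detection: fluorescence, ex 355 nm, em 460 nm; Read-out: % inhibition of Ub-AMC cleavage fluorescence; Benchmarks: no-proteasome and no-compound wells.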
# FAS-TE inh: FAS thioesterase domain inhibitors, primary screen, biochemical, fluorescence intensity, uHTS | Fatty acid synthase (Homo sapiens), P49327 | recombinant FAS-TE, OMFH fluorogenic substrate, fluorescence endpoint | inhibition, % at 15 µM | actives 0.67% (n = 360,000);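 active means compounds whose normalised, plate-corrected inhibition of enzyme fluorescence in the single-dose primary screen is 50% or more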;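 further: 0% = DMSO with enzyme and 100% = substrate without enzyme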
# The depositor's hits bear a star; i = inactive; / = no result given.
SMILES,ALR H2O2 inh,HDAC3 inh,Rtt109 Vps75,M18AAP inhibitor,UCH37 DUB inh,FAS-TE inh
COc1ccc(C(C)=NNC(=O)c2sccc2-n2cccc2)cc1,/,/,/,/,-22,/
CCOc1ccc(C=NNc2cc(=O)n(C)c(=O)n2C)cc1,/,/,/,/,4,/
O=C(NN=Cc1cn(-c2ccccc2)nc1-c1cccnc1)c1cccnc1,/,/,/,/,5,/
COCCn1c(SCC(=O)Nc2cccc(NC(C)=O)c2)nc2c([nH]c3ccccc32)c1=O,98*,-5,-5,-6,-2,0
Cc1cccc(NC(=O)CSCC(=O)N(C)CC(=O)Nc2cccc(F)c2)c1,68,7,-11,/,-1,-6
O=C(NN=CC1CC=CCC1)c1cc2ccccc2cc1O (centres undefined),/,/,/,/,-1,/
CCOc1cc(C=NNC(=O)c2cc(C)n(-c3ccc(F)cc3)c2C)ccc1O,/,/,/,/,1,/
COc1ccc([N+](=O)[O-])cc1NC(=S)Nc1ccccc1,/,1,-3,2,4,24
O=C(Cn1c(C(F)(F)F)nc2ccccc21)c1ccc(Br)cc1,-4,3,5,3,1,10
CN(C)/C=N/c1nc(-c2ccc3c(c2)OCO3)cs1,98*,2,/,-3,/,-4
CC1(C)Cc2ccccc2C(NN=Cc2ccc([N+](=O)[O-])cc2)=N1,/,/,/,/,-2,/
Cn1c(=O)n(C)c2cc(S(=O)(=O)N3CCOCC3)ccc21,-9,-1,-2,-3,3,-8
COc1cccc(C(C(=O)NC2CCCC2)N(CCC(C)C)C(=O)CCC(=O)Nc2cc(C)on2)c1 (centres undefined),/,0,50*,4,2,2
C=CCOc1c(Br)cc(CNn2c(C)n[nH]c2=S)cc1OCC,7,5,8,2,3,8
O=C(CCl)N(Cc1cc(=O)[nH]c2ccccc12)c1ccccc1,96*,-2,3,11,/,7
CCOC(=O)C1=C(C)N=c2sc(=Cc3ccc(OCC(=O)O)cc3)c(=O)n2C1c1ccc(F)cc1 (centres undefined),/,/,/,/,11,/
O=c1c2ccccc2nc(-c2ccco2)n1N=Cc1ccccc1O,/,/,/,/,7,/
COc1ccccc1NC(C)C(=O)Nc1ccc(C(C)=O)cc1 (centres undefined),99*,5,-5,3,0,-4
COc1ccc(C(=O)CC(SCC(NC(C)=O)C(=O)O)c2ccc(Cl)cc2)cc1OC (centres undefined),92*,-4,-3,15,3,-4
COc1cc(NC(=O)COc2c(C)cc(C)cc2[N+](=O)[O-])c(OC)cc1Cl,-7,4,52*,-3,7,20
COc1ccc(S(=O)(=O)N2Cc3ccccc3CC2C(=O)Nc2ccc(O)cc2)cc1OC (centres undefined),95*,5,-6,-4,3,-3
O=C(NN=Cc1ccoc1)c1ccccc1,/,/,/,/,1,/
COc1ccc(/C=N/NC(=O)c2cccnc2)cc1O,88*,-1,3,2,/,-2
CC(C)c1ccc(C2CC(=O)N3CN(C)CSC3=C2C#N)cc1 (centres undefined),11,1,9,18,/,-1
CC(C)(C)C(=O)Nc1ccc(C(=O)NN=Cc2ccccc2OC(=O)c2ccccc2)cc1,/,/,/,/,0,/
SMILES,ALR H2O2 inh,HDAC3 inh,Rtt109 Vps75,M18AAP inhibitor,UCH37 DUB inh,FAS-TE inh
COc1ccc(NC(=S)NN(C)C(=S)Nc2ccc(OC)cc2)cc1,99*,6,-1,10,3,-9
O=C(Nc1ccc2[nH]c(=S)sc2c1)c1ccccc1,99*,-1,-5,3,9,1
N#Cc1c(SCC(=O)Nc2cccc(F)c2)sc2c(O)cc(=O)[nH]c12,99*,0,0,12,5,3
O=C(NN=Cc1cccnc1)c1ccccc1O,/,/,/,/,13,/
ON=Cc1ccc2cccc(OCc3ccccc3)c2n1,/,/,/,/,-50,/
Cc1cccc(C(=O)N2CCN=C2SCc2ccc([N+](=O)[O-])cc2)c1,99*,2,10,1,4,-57
O=C(CSc1ncccn1)NN=Cc1ccc2c(c1)OCO2,/,/,/,/,-1,/
O=C(Cc1ccccc1)N1CCN=C1SCc1cccc([N+](=O)[O-])c1,98*,3,9,19,3,2
CNC(=O)c1c(NC(=O)c2ccc(S(=O)(=O)N3CC(C)OC(C)C3)cc2)sc2c1CCN(C(C)C)C2 (centres undefined),21,8,-10,-7,6,-6
O=[N+]([O-])c1ccc(C=NNc2nc3ccccc3o2)cc1,/,/,/,/,0,/
O=C(CCC1N=C2c3ccccc3N=C(SCc3ccccc3Cl)N2C1=O)NCc1ccco1 (centres undefined),99*,0,-8,-3,-21,9
CC1=NN(c2ccccc2)C(=O)C1C=Nc1ccc(N(C)C)cc1 (centres undefined),/,12,9,31*,4,7
CC1(c2ccccc2)NC(=O)N(Cc2ccc([N+](=O)[O-])cc2)C1=O (centres undefined),-3,0,8,-3,4,24
COc1ccc(NC(=O)CSc2nccn2-c2cccc(OC)c2)cc1,98*,6,1,-7,1,0
ClCC1=Nc2cccc3cccc(c23)N1,99*,2,/,15,/,/
CCOC(=O)C1CCN(S(=O)(=O)c2ccc3c(c2)CC(C)N3C(=O)C2CCC2)CC1 (centres undefined),-4,6,54*,1,1,16
